Assay outcomes deposited in PubChem by The Scripps Research Institute Molecular Screening Center.
Shown are actives, neighbours in structure and some others; about 2.5% of the full set was active somewhere.
CTSL1 counter – blocks F. hepatica cathepsin L1 in PFM18AAP counter-screen | inhibition, % at 5.96 µM | AID 1906 | 300,000 tested, 0.49% active | recombinant F. hepatica cathepsin L1, Z-Leu-Arg-MCA fluorescence;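 active = inhibition above the mean of all tested compounds plus 3 SD, set per screening campaign, cut at about 17% in these data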;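 also: 0% = plate median of test compound wells and 100% = 1 µM Z-Phe-Ala-diazomethylketone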
PAD4 FP inh – PAD4 (human) enzyme inhibition; Q9UM07; recombinant PAD4, RCA probe fluorescence polarization; 330,000 tested, 0.41% active; inhibition, % at 6.36 µM;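 active = percent inhibition above a cutoff equal to the mean of all tested compounds plus 3 SD, cut at about 15% in these data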;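 also: 0% = PAD4 with RCA probe and DMSO and 100% = probe without PAD4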
TDP2 absorb – blocks human TDP2 phosphodiesterase activity | recombinant TDP2, T5PNP hydrolysis, p-nitrophenol absorbance 415 nm | inhibition, % at 12.8 µM | O95551 | 370,000 tested, 0.34% active;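 active = inhibition above the mean of all tested compounds plus 3 SD, set per campaign, cut at about 25% in these data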;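 also: 0% = DMSO with enzyme and 100% = buffer with substrate but no TDP2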
Target sequence (O95551 whole entry, looked up): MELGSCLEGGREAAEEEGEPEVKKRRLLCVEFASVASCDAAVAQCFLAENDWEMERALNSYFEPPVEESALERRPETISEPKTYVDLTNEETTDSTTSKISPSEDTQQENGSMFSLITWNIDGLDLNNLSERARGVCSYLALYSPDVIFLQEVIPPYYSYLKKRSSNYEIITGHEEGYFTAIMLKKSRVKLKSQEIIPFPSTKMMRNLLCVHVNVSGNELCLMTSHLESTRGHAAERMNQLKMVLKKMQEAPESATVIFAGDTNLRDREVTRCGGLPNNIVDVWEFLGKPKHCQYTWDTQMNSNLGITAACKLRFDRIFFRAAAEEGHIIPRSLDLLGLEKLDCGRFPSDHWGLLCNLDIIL
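test system = human TDP2 enzyme | input = TDP2 enzyme at 120 nM final | medium = 50 mM Tris-HCl pH 7.5 with Mg2+, KCl, DTT, BSA | also added = T5PNP substrate, 5 mM | times = 2 h at 37 °C | technique = epi absorbance | benchmarks = high control without enzyme, low control DMSO plus TDP2 | replication = each compound tested once, singlicate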
PRMT1 inh – inhibitors of human PRMT1; Q99873; recombinant PRMT1, activity-based probe fluorescence polarization; inhibition, % at 2.79 µM; 370,000 tested, 1.3% active; AID 652257;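 active = inhibition above about 21% made by adding two undisclosed values, limit read from the data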
GSTO1 counter – blocks human GSTO1 in RBBP9 counter-screen; P78417; recombinant GSTO1, activity-based probe fluorescence polarization; 300,000 tested, 1.1% active; inhibition, % at 5.96 µM;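 active = inhibition above the campaign mean inhibition plus 3 SD, cut at about 35% in these data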;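 also: 0% = GSTO1-1 with DMSO and 100% = wells lacking GSTO1-1 enzyme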
Target sequence (P78417 whole entry, looked up): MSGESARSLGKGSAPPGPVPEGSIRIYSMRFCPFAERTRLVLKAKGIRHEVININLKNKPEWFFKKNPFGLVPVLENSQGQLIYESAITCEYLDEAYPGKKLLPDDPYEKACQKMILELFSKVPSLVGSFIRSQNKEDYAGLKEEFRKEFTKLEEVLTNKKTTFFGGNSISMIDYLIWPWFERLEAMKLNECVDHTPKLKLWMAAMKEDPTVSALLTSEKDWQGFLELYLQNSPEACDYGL
PRMT1 inh conf – confirmation of human PRMT1 inhibitors | shares compounds with PRMT1 inh | recombinant His-PRMT1, activity-based probe fluorescence polarization | inhibition, % at 2.79 µM | 3,300 tested, 42% active;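 active = mean inhibition across replicates above the hit cutoff derived for the earlier primary screen, cut at about 22% in these data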
* marks the source's active call; other numbers are inactive results; . = no result shown; + = active, no number.

SMILES	CTSL1 counter	PAD4 FP inh	TDP2 absorb	PRMT1 inh	GSTO1 counter	PRMT1 inh conf
CCOc1ccc(C=Nn2c(-c3cccc(OC(C)C)c3)n[nH]c2=S)cc1	.	.	-6	29*	.	10
OC(c1ccccc1)(c1ccccc1)c1cnc2ccccn12	.	.	-2	-10	.	.
N#CCC[C@@H]1CC[C@]2(CCCN(C(=O)c3ccco3)C2)O1	.	.	2	-9	.	.
CCOC(=O)C1=C(C)N=c2s/c(=C\c3ccc(OCC(=O)O)cc3)c(=O)n2C1c1ccc(Cl)cc1 (centres undefined)	.	.	6	30*	.	10
COC(=O)[C@H]1C[C@@]2(n3ccc4ccccc43)c3ccccc3N(S(=O)(=O)c3ccccc3)[C@H]2N1	.	.	9	-1	.	.
O=C(N/N=C\C=C\c1ccc([N+](=O)[O-])o1)c1cccs1	.	.	-16	31*	.	5
O=C(O)CN1C(=O)/C(=C\c2ccccc2OCc2ccc(F)cc2)SC1=S	-2	-2	-8	25*	-6	-1
CN1C=CC2=C(C#N)C(N)C(C#N)(C#N)[C@H](c3ccccc3)[C@H]2C1 (some centres undefined)	2	0	4	26*	1	10
O=C(Cc1ccccn1)c1ccc(Cl)cc1	-2	-2	12	1	4	.
C=CCN(CC#Cc1ccccc1)Cc1ccc2c(c1)OCO2	.	.	-3	6	.	.
COc1ccc(C2CC(=O)N3CN(c4ccc(C)c(Cl)c4)CSC3=C2C#N)cc1 (centres undefined)	3	4	-6	44*	2	59*
COc1ccc(-c2ccc(CCC(=O)O)o2)cc1	6	-4	-3	58*	2	5
O=C(CN1CCc2onc(-c3ccc(-n4cc(COc5ccc([N+](=O)[O-])cc5)nn4)cc3)c2C1=O)N1CCOCC1	.	.	9	0	.	.
CCCCCCCCc1nc(=S)[nH][nH]1	-3	1	-4	27*	0	37*
O=c1nc2s/c(=C\c3ccc(-c4ccccc4[N+](=O)[O-])o3)c(=O)n2nc1-c1ccccc1	.	.	3	59*	.	7
Cc1ccc(Cl)cc1NC(=O)CSc1sc2c(O)cc(=O)[nH]c2c1C#N	2	0	2	15	10	.
C=CCn1c(COc2ccc(C)cc2)nnc1SCc1ccc([N+](=O)[O-])cc1	.	.	-5	-6	.	.
O=C1CC(c2ccco2)CC2=C1C=Nc1ccccc1N2 (centres undefined)	0	2	1	7	-11	.
COCC(=O)N(Cc1nc2ccccc2c(=O)[nH]1)Cc1cccs1	1	-2	-2	-4	0	.
Cc1cccc(N2CCN(C(=O)c3ccc4ncsc4c3)CC2)c1C	.	.	-26	38*	.	1
COc1ccc(NC(=O)CSC2CC(=O)N(c3ccc4c(c3)OCCO4)C2=O)cc1 (centres undefined)	-3	-1	-6	36*	-1	23*
N#Cc1c(SCC(N)=O)nc2c(c1-c1ccncc1)CCCC2	0	-1	-12	5	2	.
CCOC(=O)c1ccc(N2C(=O)c3n[nH]c(-c4ccco4)c3C2c2cccc([N+](=O)[O-])c2)cc1 (centres undefined)	1	-5	-13	60*	-20	1
Cc1cc(NC(=O)CSC2=NCCS2)no1	-2	-1	-8	39*	-5	19
O=C(NCc1ccccc1)/C(=C/c1ccccc1)NC(=O)c1ccco1	-3	1	0	0	5	.
SMILES	CTSL1 counter	PAD4 FP inh	TDP2 absorb	PRMT1 inh	GSTO1 counter	PRMT1 inh conf
Cc1ccc(C(=O)c2c(C)oc3c2C(=O)C(=O)c2ccccc2-3)cc1	-6	-13	.	.	31	.
O=C1/C(=C\c2cccc(O)c2O)SC(=S)N1Cc1ccccc1	-2	9	-19	94*	27	14
Cc1sc2nc(CSCC(=O)NC3(C#N)CCCCC3)[nH]c(=O)c2c1C	.	-5	-5	25*	.	5
COc1cc(-n2c(C)nc3cc(C(=O)N4CCCN(C(C)=O)CC4)ccc32)cc(OC)c1OC	.	.	4	5	.	.
COCCNC(=O)C(c1cccs1)N(C(=O)Cn1nnc2ccccc21)c1ccccc1 (centres undefined)	1	3	-7	-2	4	.
Cc1ccc(S(=O)(=O)CCC(=O)c2cccc([N+](=O)[O-])c2)cc1	20*	5	4	83*	0	91*
O=C(OC12CCCN(C1)/C(=C/c1ccc(Cl)cc1)C2)C1CCCC1 (centres undefined)	.	.	-1	-2	.	.
Cc1[nH]n(-c2ccccc2)c(=S)c1C=Nc1cccc([N+](=O)[O-])c1	1	4	8	95*	7	98*
Cc1cc(NC(=O)CSc2sc3c(O)cc(=O)[nH]c3c2C#N)ccc1Br	5	-9	4	30*	-12	5
COc1ccc(C(C)=O)cc1COC(=O)C1CCN(C(=O)c2ccc(Cl)cc2)CC1	.	-1	6	+	.	5
CC(C)(C)c1cc(C(=O)CCN2CCOCC2)cc(C(C)(C)C)c1O	-7	1	-25	36*	-12	13
COc1ccc(-c2nnc(SCC(=O)NN=C(C)c3cccc4ccccc34)n2-c2ccc(C)cc2)cc1	.	.	5	-4	.	.
Cc1ccc(-n2c(SCc3nc4ccccc4[nH]3)nnc2-c2ccccn2)cc1	.	.	2	-3	.	.
O=C(O)CN1C(=O)/C(=C\c2cc([N+](=O)[O-])ccc2OCc2ccccc2Cl)SC1=S	3	-9	14	19	10	.
COC(=O)[C@@]1(C(C)C)N=C(c2cc(OC)c(OC)c(OC)c2)[C@]2(O1)C(=O)N(Cc1cn(Cc3ccccc3)nn1)c1ccc(F)cc12	.	.	0	4	.	.
S=C(NCCCN1CCOCC1)NCCCN1CCOCC1	-1	-4	-14	40*	9	58*
COc1ccc2nc(C)cc(SCC(=O)N/N=C/c3cccc4ccccc34)c2c1	2	-1	-17	-2	-9	.
Cc1ccc(NC(=O)C2CC3CCC2C3)c(C)c1 (centres undefined)	.	.	6	4	.	.
COc1ccc(S(=O)(=O)N(C)C[C@@H]2Oc3c(NC(=O)Nc4cccc5ccccc45)cccc3C(=O)N([C@@H](C)CO)C[C@H]2C)cc1	.	.	-4	-4	.	.
COC(=O)C1CN(Cc2ccc(OC)cc2)CCS(=O)(=O)N1Cc1ccc(C(F)(F)F)cc1 (centres undefined)	.	.	-9	0	.	.
CCOC(=O)C1=NOC(C(C)=O)(C(=O)Nc2cc(C)cc(C)c2)C1 (centres undefined)	.	.	4	1	.	.
Cc1cccc(N=C2NC(=O)/C(=C/C=C/c3ccco3)S2)c1C	3	-8	14	29*	16	31*
Cc1cc(NS(=O)(=O)c2ccc(NC(=O)Cc3ccccc3)cc2)no1	.	.	2	4	.	.
COC[C@H]1CCCN1c1ccc2c(c1)O[C@H](C)CCN(C1CC1)S2(=O)=O	.	.	-3	6	.	.
CC(=O)Nc1sc2c(c1-c1cc3ccccc3o1)CCNC2	.	.	5	2	.	.
